# Measurements: ChEMBL document CHEMBL4330106, “A new class of pentapeptide KISS1 receptor agonists with hypothalamic-pituitary-gonadal axis activation” (Bioorg Med Chem Lett, 2019)
# pEC50: −log10 of the molar value. Calls of active or inactive are those of the source. The rule behind the calls is not given here. Square brackets hold non-standard residues; d marks the D form. Peptide text beside a SMILES is read from it. * marks the point of attachment. Propanoyl(3-indol-3-yl) = O=C(CCc1c[nH]c2ccccc12)*; Propanoyl(3-(4-pyridyl)) = O=C(CCc1ccncc1)*; Arg(Me) = CNC(=N)NCCC[C@H](N)C(=O)O; Hydrocinnamoyl = O=C(CCc1ccccc1)*; d4Pal = N[C@H](Cc1ccncc1)C(=O)O; Hexanoyl = CCCCCC(=O)*; Bz = O=C(c1ccccc1)*; azaGly = NNC(=O)O
# Columns and labels:
# [1] = Retention time of the compound by reverse-phase HPLC method; assay type: physicochemical
# How it was run: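 RP-HPLC on C18 monolith column. Linear gradient of 0.1% TFA water / 0.1% TFA acetonitrile, A/B 95/5 to 35/65 over 10 min, 3.0 mL/min.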
# KiSS-1 receptor [2] = target: KiSS-1 receptor (Homo sapiens, UniProt Q969F8); test: Agonist activity at human KISS1R expressed in CHO cells assessed as increase in calcium mobilization measured at 2 secs interval for 2 mins by fluo-4 NW dye based FLIPR assay; assay type: functional, cell-based
# Sequence of KiSS-1 receptor (Homo sapiens, UniProt Q969F8) (Q969F8 whole entry): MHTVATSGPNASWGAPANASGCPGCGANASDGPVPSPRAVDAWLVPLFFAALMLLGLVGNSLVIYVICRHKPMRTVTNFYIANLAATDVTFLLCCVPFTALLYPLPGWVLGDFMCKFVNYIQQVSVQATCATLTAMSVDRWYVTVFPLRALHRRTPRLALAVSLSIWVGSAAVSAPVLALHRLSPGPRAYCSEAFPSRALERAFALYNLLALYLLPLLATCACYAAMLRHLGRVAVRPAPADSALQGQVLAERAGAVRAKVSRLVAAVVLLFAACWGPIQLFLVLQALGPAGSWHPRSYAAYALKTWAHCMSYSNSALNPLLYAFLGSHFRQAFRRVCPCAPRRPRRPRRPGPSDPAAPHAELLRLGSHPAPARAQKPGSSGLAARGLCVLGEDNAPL
# How it was run: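 Ligand-induced Ca2+ rise in CHO cells expressing human KISS1R, read on a fluorometric imaging plate reader (FLIPR); agonist potency reported as EC50 (nM).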
# [3] = Stability in Sprague-Dawley rat serum assessed as parent compound remaining at 10 ug/ml measured after 60 mins by LC-MS/MS analysis; assay type: ADME, cell-free; settings: read-out: Stability
# How it was run: (§1)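 10 µL of 10 μg/mL aqueous peptide stock added to 990 μL pre-warmed SD rat serum (final 0.1 μg/mL), 37 °C. Aliquots taken at 0, 5, 15, 30, 60, 120 min. Quenched with formic acid/methanol and acetonitrile, centrifuged, internal standard added, quantified by LC/MS/MS. Result is percent remaining; n = 2.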
# KiSS-1 receptor [4] = target: KiSS-1 receptor (Rattus norvegicus, UniProt Q924U1); test: Agonist activity at rat KISS1R
# Sequence of KiSS-1 receptor (Rattus norvegicus, UniProt Q924U1) (Q924U1 whole entry): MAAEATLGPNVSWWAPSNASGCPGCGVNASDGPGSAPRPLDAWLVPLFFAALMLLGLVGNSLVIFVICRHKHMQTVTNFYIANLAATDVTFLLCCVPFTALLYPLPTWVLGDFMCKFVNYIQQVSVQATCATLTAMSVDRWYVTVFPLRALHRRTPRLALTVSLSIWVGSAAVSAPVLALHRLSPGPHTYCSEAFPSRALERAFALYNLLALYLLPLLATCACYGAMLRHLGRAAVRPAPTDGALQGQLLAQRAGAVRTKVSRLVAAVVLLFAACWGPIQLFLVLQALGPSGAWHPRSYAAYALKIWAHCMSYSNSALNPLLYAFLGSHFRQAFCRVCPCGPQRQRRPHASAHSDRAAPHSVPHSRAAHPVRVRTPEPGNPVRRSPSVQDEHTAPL
# [5] = Stability in Sprague-Dawley rat serum assessed as parent compound remaining at 10 ug/ml measured immediately by LC-MS/MS analysis; assay type: ADME, cell-free; settings: read-out: Stability; how it was run: as §1
# [6] = Stability in Sprague-Dawley rat serum assessed as parent compound remaining at 10 ug/ml measured after 5 mins by LC-MS/MS analysis; assay type: ADME, cell-free; settings: read-out: Stability; how it was run: as §1
# [7] = Stability in Sprague-Dawley rat serum assessed as parent compound remaining at 10 ug/ml measured after 30 mins by LC-MS/MS analysis; assay type: ADME, cell-free; settings: read-out: Stability; how it was run: as §1
# [8] = Stability in Sprague-Dawley rat serum assessed as parent compound remaining at 10 ug/ml measured after 15 mins by LC-MS/MS analysis; assay type: ADME, cell-free; settings: read-out: Stability; how it was run: as §1
# [9] = Stability in Sprague-Dawley rat serum assessed as parent compound remaining at 10 ug/ml measured after 120 mins by LC-MS/MS analysis; assay type: ADME, cell-free; settings: read-out: Stability; how it was run: as §1
# [10] = Solubility of the compound in saline; assay type: physicochemical
# [11] = Solubility of the compound in water; assay type: physicochemical
# [12] = Drug uptake in Crl:CD(SD) rat plasma administered via subcutaneous osmotic pumps every 1 hr after 6 days by LC/MS analysis; assay type: ADME, cell-free; settings: sc, 144 h
# How it was run: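 9-week-old male Crl:CD (SD) rats (five per group) implanted subcutaneously with osmotic pumps of 5, 10 or 20 mM aqueous peptide, delivering 5, 10, 20 nmol/h for 6 days. Steady-state plasma measured by LC/MS after protein precipitation with organic solvent; mean ± SD.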
# Rattus norvegicus [13] = test: Suppression of plasma testosterone level in Crl:CD(SD) rat at 5 to 20 nmol/hr administered via subcutaneous osmotic pumps measured after 6 days by radioimmunoassay; assay type: ADME, organism-based; settings: in vivo, sc, 144 h
# How it was run: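 Five 9-week-old male Crl:CD (SD) rats per group received continuous subcutaneous infusion by osmotic pump for 6 days: leuprolide 2 nmol/h, or test peptide 5, 10, 20 nmol/h from 5–20 mM aqueous solution. Plasma testosterone measured by radioimmunoassay. Distilled-water control; Dunnett's test; mean ± SD.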
# Rattus norvegicus [14] = test: Increase in plasma luteinizing hormone AUC (0 to 8 hrs) in Crl:CD(SD) rat at 100 nmol/kg, sc administered as single bolus dose; assay type: functional, organism-based
# How it was run: (§2)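 Single subcutaneous bolus of 10, 100 or 1000 nmol/kg in 9-week-old male Crl:CD (SD) rats, n = 5, saline vehicle. Plasma LH measured 1, 2, 4 and 8 h post-dose. AUC0–8h (ng·h/mL) calculated per rat. One-tailed Williams' test versus vehicle; mean ± SD.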
# Rattus norvegicus [15] = test: Stimulation of plasma luteinizing hormone release in sc dosed Crl:CD(SD) rat administered as single bolus dose measured after 1 to 8 hrs; assay type: functional, organism-based; how it was run: as §2
Retention_time [1] [min],pEC50 (KiSS-1 receptor [2]),SMILES,further results
5.52,9.89,CCC(=O)N[C@@H](Cc1ccccc1)C(=O)NNC(=O)N[C@@H](CC(C)C)C(=O)N[C@@H](CCCNC(=N)NC)C(=O)N[C@@H](Cc1c[nH]c2ccccc12)C(N)=O,–
6.49,9.57,CNC(=N)NCCC[C@H](NC(=O)[C@H](CC(C)C)NC(=O)NNC(=O)[C@H](Cc1ccccc1)NC(=O)Cc1ccccc1)C(=O)N[C@@H](Cc1c[nH]c2ccccc12)C(N)=O,–
6.21,9.22,CNC(=N)NCCC[C@H](NC(=O)[C@H](CC(C)C)NC(=O)NNC(=O)[C@H](Cc1ccccc1)NC(=O)c1ccccc1)C(=O)N[C@@H](Cc1ccccc1)C(N)=O (Bz-F[azaGly]L[Arg(Me)]F-NH2),–
5.88,9.96,CNC(=N)NCCC[C@H](NC(=O)[C@H](CC(C)C)NC(=O)NNC(=O)[C@H](Cc1ccccc1)NC(=O)c1ccoc1)C(=O)N[C@@H](Cc1c[nH]c2ccccc12)C(N)=O,–
5.7,10.55,CNC(=N)NCCC[C@H](NC(=O)[C@H](CC(C)C)NC(=O)NNC(=O)[C@H](Cc1ccccc1)NC(=O)C1CC1)C(=O)N[C@@H](Cc1c[nH]c2ccccc12)C(N)=O,–
–,9.57,CNC(=N)NCCC[C@H](NC(=O)[C@H](CC(C)C)NC(=O)NNC(=O)[C@H](Cc1ccccc1)NC(=O)[C@H](CO)NC(=O)[C@H](CC(N)=O)NC(=O)[C@@H](Cc1ccncc1)NC(=O)[C@H](N)Cc1ccc(O)cc1)C(=O)N[C@@H](Cc1ccccc1)C(N)=O [KISS1-305] (H-[dY][d4Pal]NSF[azaGly]L[Arg(Me)]F-NH2),"remaining at 1 h, 10 ug/ml [3]: 89%; pEC50 (KiSS-1 receptor [4]): 9.77; remaining at 0 min, 10 ug/ml [5]: 100%; remaining at 5 min, 10 ug/ml [6]: 98%; remaining at 0.5 h, 10 ug/ml [7]: 95%; remaining at 0.25 h, 10 ug/ml [8]: 97%; remaining at 2 h, 10 ug/ml [9]: 70%"
5.03,8.11,CNC(=N)NCCC[C@H](NC(=O)[C@H](CC(C)C)NC(=O)NNC(=O)[C@H](Cc1ccccc1)NC(=O)[C@H](CO)NC(=O)[C@H](CC(N)=O)NC(=O)[C@@H](N)Cc1c[nH]c2ccccc12)C(=O)N[C@@H](Cc1ccccc1)C(N)=O (H-WNSF[azaGly]L[Arg(Me)]F-NH2),–
5.88,10.24,CNC(=N)NCCC[C@H](NC(=O)[C@H](CC(C)C)NC(=O)NNC(=O)[C@H](Cc1ccccc1)NC(=O)C(C)C)C(=O)N[C@@H](Cc1c[nH]c2ccccc12)C(N)=O,–
5.54,10.24,CNC(=N)NCCC[C@H](NC(=O)[C@H](CC(C)C)NC(=O)NNC(=O)[C@H](Cc1ccccc1)NC(=O)[C@H](CO)NC(=O)[C@H](CC(N)=O)NC(=O)[C@H](Cc1c[nH]c2ccccc12)NC(=O)[C@H](N)Cc1ccc(O)cc1)C(=O)N[C@@H](Cc1ccccc1)C(N)=O (H-[dY]WNSF[azaGly]L[Arg(Me)]F-NH2),–
5.9,9.77,CNC(=N)NCCC[C@H](NC(=O)[C@H](CC(C)C)NC(=O)NNC(=O)[C@H](Cc1ccccc1)NC(=O)[C@H](CO)NC(=O)[C@H](CC(N)=O)NC(=O)CCc1ccccc1)C(=O)N[C@@H](Cc1ccccc1)C(N)=O (Hydrocinnamoyl-NSF[azaGly]L[Arg(Me)]F-NH2),–
4.47,9.62,CNC(=N)NCCC[C@H](NC(=O)[C@H](CC(C)C)NC(=O)NNC(=O)[C@H](Cc1ccccc1)NC(=O)c1c[nH]cn1)C(=O)N[C@@H](Cc1c[nH]c2ccccc12)C(N)=O,–
4.51,8.82,CNC(=N)NCCC[C@H](NC(=O)[C@H](CC(C)C)NC(=O)NNC(=O)[C@H](Cc1ccccc1)NC(=O)[C@H](CO)NC(=O)[C@H](CC(N)=O)NC(=O)CCc1ccncc1)C(=O)N[C@@H](Cc1ccccc1)C(N)=O ({Propanoyl(3-(4-pyridyl))}-NSF[azaGly]L[Arg(Me)]F-NH2),–
6.66,8.85,CCCCCC(=O)N[C@@H](Cc1ccccc1)C(=O)NNC(=O)N[C@@H](CC(C)C)C(=O)N[C@@H](CCCNC(=N)NC)C(=O)N[C@@H](Cc1ccccc1)C(N)=O (Hexanoyl-F[azaGly]L[Arg(Me)]F-NH2),–
5.76,8.68,CNC(=N)NCCC[C@H](NC(=O)[C@H](CC(C)C)NC(=O)NNC(=O)[C@H](Cc1ccccc1)NC(=O)[C@H](CO)NC(=O)[C@H](CC(N)=O)NC(=O)[C@H](Cc1c[nH]c2ccccc12)NC(C)=O)C(=O)N[C@@H](Cc1ccccc1)C(N)=O (Ac-WNSF[azaGly]L[Arg(Me)]F-NH2),–
6.58,9.21,CNC(=N)NCCC[C@H](NC(=O)[C@H](CC(C)C)NC(=O)NNC(=O)[C@H](Cc1ccccc1)NC(=O)CCc1c[nH]c2ccccc12)C(=O)N[C@@H](Cc1ccccc1)C(N)=O ({Propanoyl(3-indol-3-yl)}-F[azaGly]L[Arg(Me)]F-NH2),–
6.67,10.66,CNC(=N)NCCC[C@H](NC(=O)[C@H](CC(C)C)NC(=O)NNC(=O)[C@H](Cc1ccccc1)NC(=O)CCc1c[nH]c2ccccc12)C(=O)N[C@@H](Cc1c[nH]c2ccccc12)C(N)=O,–
5.95,9.89,CNC(=N)NCCC[C@H](NC(=O)[C@H](CC(C)C)NC(=O)NNC(=O)[C@H](Cc1ccccc1)NC(=O)[C@H](CO)NC(=O)[C@H](CC(N)=O)NC(=O)CCc1c[nH]c2ccccc12)C(=O)N[C@@H](Cc1ccccc1)C(N)=O ({Propanoyl(3-indol-3-yl)}-NSF[azaGly]L[Arg(Me)]F-NH2),–
5.02,9.48,CNC(=N)NCCC[C@H](NC(=O)[C@H](CC(C)C)NC(=O)NNC(=O)[C@H](Cc1ccccc1)NC(C)=O)C(=O)N[C@@H](Cc1ccccc1)C(N)=O (Ac-F[azaGly]L[Arg(Me)]F-NH2),–
6.29,10.62,CNC(=N)NCCC[C@H](NC(=O)[C@H](CC(C)C)NC(=O)NNC(=O)[C@H](Cc1ccccc1)NC(=O)c1ccccc1)C(=O)N[C@@H](Cc1c[nH]c2ccccc12)C(N)=O,"remaining at 1 h, 10 ug/ml [3]: 95%; remaining at 0 min, 10 ug/ml [5]: 100%; remaining at 5 min, 10 ug/ml [6]: 98%; remaining at 0.5 h, 10 ug/ml [7]: 99%; remaining at 0.25 h, 10 ug/ml [8]: 97%; solubility [10]: < 100 µg/mL; solubility [11]: < 10000 µg/mL; remaining at 2 h, 10 ug/ml [9]: 91%"
4.69,9.80,CNC(=N)NCCC[C@H](NC(=O)[C@H](CC(C)C)NC(=O)NNC(=O)[C@H](Cc1ccccc1)NC(=O)c1cccnc1)C(=O)N[C@@H](Cc1c[nH]c2ccccc12)C(N)=O,–
5.91,9.64,CNC(=N)NCCC[C@H](NC(=O)[C@H](CC(C)C)NC(=O)NNC(=O)[C@H](Cc1ccccc1)NC(=O)c1ccc[nH]1)C(=O)N[C@@H](Cc1c[nH]c2ccccc12)C(N)=O,–
4.48,10.17,CNC(=N)NCCC[C@H](NC(=O)[C@H](CC(C)C)NC(=O)NNC(=O)[C@H](Cc1ccccc1)NC(=O)c1ccncc1)C(=O)N[C@@H](Cc1c[nH]c2ccccc12)C(N)=O,pEC50 (KiSS-1 receptor [4]): 8.92; Drug uptake [12]: Dose-dependent effect; Activity (Rattus norvegicus [13]): Non-Toxic; solubility [10]: > 1000 µg/mL; Activity (Rattus norvegicus [14]): Active; solubility [11]: > 20000 µg/mL; Activity (Rattus norvegicus [15]): Dose-dependent effect
6.02,10.43,CNC(=N)NCCC[C@H](NC(=O)[C@H](CC(C)C)NC(=O)NNC(=O)[C@H](Cc1ccccc1)NC(=O)c1ccccn1)C(=O)N[C@@H](Cc1c[nH]c2ccccc12)C(N)=O,–
6.7,9.92,CNC(=N)NCCC[C@H](NC(=O)[C@H](CC(C)C)NC(=O)NNC(=O)[C@H](Cc1ccccc1)NC(=O)C1CCCCC1)C(=O)N[C@@H](Cc1c[nH]c2ccccc12)C(N)=O,–
6.17,8.09,CNC(=N)NCCC[C@H](NC(=O)[C@H](CC(C)C)NC(=O)NNC(=O)[C@H](Cc1ccccc1)NC(=O)[C@H](CO)NC(=O)CCc1c[nH]c2ccccc12)C(=O)N[C@@H](Cc1ccccc1)C(N)=O ({Propanoyl(3-indol-3-yl)}-SF[azaGly]L[Arg(Me)]F-NH2),–
4.29,6.89,CNC(=N)NCCC[C@H](NC(=O)[C@H](CC(C)C)NC(=O)NNC(=O)[C@@H](N)Cc1ccccc1)C(=O)N[C@@H](Cc1ccccc1)C(N)=O (H-F[azaGly]L[Arg(Me)]F-NH2),–
